For series [1], the target named is T1, Peroxisome proliferator-activated receptor alpha (Homo sapiens, UniProt Q07869).
T1 sequence (Q07869 whole entry): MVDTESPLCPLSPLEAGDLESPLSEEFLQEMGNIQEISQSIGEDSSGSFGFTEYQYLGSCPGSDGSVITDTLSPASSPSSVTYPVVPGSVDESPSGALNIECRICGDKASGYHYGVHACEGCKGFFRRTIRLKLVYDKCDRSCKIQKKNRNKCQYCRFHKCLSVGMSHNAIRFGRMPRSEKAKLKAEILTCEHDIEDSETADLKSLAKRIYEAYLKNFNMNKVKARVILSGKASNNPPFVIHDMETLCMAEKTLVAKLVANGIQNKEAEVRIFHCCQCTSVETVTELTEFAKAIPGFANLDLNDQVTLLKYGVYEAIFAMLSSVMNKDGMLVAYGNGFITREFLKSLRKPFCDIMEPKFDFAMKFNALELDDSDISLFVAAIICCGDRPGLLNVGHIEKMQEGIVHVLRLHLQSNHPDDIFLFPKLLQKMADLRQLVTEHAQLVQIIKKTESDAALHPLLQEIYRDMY
Put plainly: Partial agonist activity at Gal4-fused PPARalpha LBD (unknown origin) expressed in HEK293T cells after 14 to 16 hrs by dual-Glo luciferase assay. In kind it is cell-based. An outline of the steps: (§1)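 Gal4 hybrid reporter assay in transiently transfected HEK293T cells. Constructs fuse the yeast Gal4 DNA-binding domain to the human receptor LBD. Firefly luciferase is the reporter. Constitutive renilla luciferase monitors transfection efficiency and toxicity. EC50 and maximal relative activation are reported as mean±S.E.M., n≥3.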

Series [2] concerns the target T2, Peroxisome proliferator-activated receptor gamma (Homo sapiens) (UniProt P37231).
T2 sequence (whole entry): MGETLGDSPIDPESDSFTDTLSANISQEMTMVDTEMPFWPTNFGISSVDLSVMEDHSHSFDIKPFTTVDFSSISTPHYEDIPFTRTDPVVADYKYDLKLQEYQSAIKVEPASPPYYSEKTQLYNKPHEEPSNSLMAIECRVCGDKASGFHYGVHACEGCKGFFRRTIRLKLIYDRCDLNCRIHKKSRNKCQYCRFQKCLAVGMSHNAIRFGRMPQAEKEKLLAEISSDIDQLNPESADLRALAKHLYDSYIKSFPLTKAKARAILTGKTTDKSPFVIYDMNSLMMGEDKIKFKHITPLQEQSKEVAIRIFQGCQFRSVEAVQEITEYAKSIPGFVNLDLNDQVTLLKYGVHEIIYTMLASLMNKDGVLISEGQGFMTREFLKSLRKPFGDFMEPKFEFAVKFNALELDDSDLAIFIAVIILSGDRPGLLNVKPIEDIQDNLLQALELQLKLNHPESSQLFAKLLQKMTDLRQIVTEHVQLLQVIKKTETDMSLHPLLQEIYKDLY
Put plainly: Partial agonist activity at Gal4-fused PPARgamma LBD (unknown origin) expressed in HEK293T cells after 14 to 16 hrs by dual-Glo luciferase assay relative to pioglitazone. In kind it is cell-based. In outline: as §1

The target of series [3] is T3, Peroxisome proliferator-activated receptor gamma (Homo sapiens, UniProt P37231).
T3 sequence (P37231 whole entry): T2 sequence (whole entry)
Put plainly: Partial agonist activity at recombinant N-terminal GFP-fused PPARgamma LBD (unknown origin) assessed as increase in biotinylated-CBP peptide recruitment measured after 2 hrs by HTRF assay. In outline:
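Cell-free HTRF assay of CBP coactivator recruitment to recombinant PPARγ protein.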

Series [4] addresses T3, Peroxisome proliferator-activated receptor gamma. Put plainly: Partial agonist activity at Gal4-fused PPARgamma LBD (unknown origin) expressed in HEK293T cells after 14 to 16 hrs by dual-Glo luciferase assay. In kind it is cell-based. An outline of the steps: as §1
The target in series [5] is Retinoid X receptor (Homo sapiens) (UniProt P28702+P48443+P19793). Put plainly: Agonist activity at RXR (unknown origin) at 10 uM. In kind it is protein assay.
Series [6] is described as follows: Partial agonist activity at recombinant PPARgamma LBD/N-terminal GFP-fused RXRalpha mutant LBD (unknown origin) assessed as increase in biotinylated-CBP peptide recruitment measured after 2 hrs by HTRF assay. On the set-up: species or system Homo sapiens. An outline of the steps:
(§2)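 Cell-free HTRF assay of coactivator peptide recruitment (CBP or SRC-1) to the recombinant PPARγ:RXRα heterodimer.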
Background: In TR-FRET formats the signal depends on donor and acceptor labels being close together.

Series [7] can be described thus: Partial agonist activity at recombinant PPARgamma LBD/N-terminal GFP-fused RXRalpha mutant LBD (unknown origin) assessed as increase in biotinylated-SRC1 peptide recruitment measured after 2 hrs by HTRF assay. Set-up: species or system Homo sapiens. An outline of the steps:
as §2

In another series the test system is NHDF. The series is described as follows: Induction of adipogenesis in NHDF assessed as reduction in fibroblast differentiation into matured adipocytes at 0.2 to 20 uM administered on day 3 of differentiation 1 and day 5 of differentiation 2 followed by media refreshment at 2 days interval up to 13 days and measured on day 14 by Oil red O staining based light microscopic analysis. In kind it is cell-based. The following applies: human. In outline:
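Primary human fibroblasts (NHDF) were differentiated to mature adipocytes and treated with ligand or DMSO; the test compound was used at 0.2, 2 and 20 µM and the reference at 2 µM. Lipid accumulation was read by Oil Red O staining, with four replicates.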

Series [8] deals with Retinoic acid receptor (Homo sapiens) (UniProt P13631+P10826+P10276). Put plainly: Agonist activity at RAR (unknown origin) at 10 uM. The class given is protein assay.
For series [9], the target named is T4, Peroxisome proliferator-activated receptor delta (Homo sapiens) (UniProt Q03181).
T4 sequence (whole entry): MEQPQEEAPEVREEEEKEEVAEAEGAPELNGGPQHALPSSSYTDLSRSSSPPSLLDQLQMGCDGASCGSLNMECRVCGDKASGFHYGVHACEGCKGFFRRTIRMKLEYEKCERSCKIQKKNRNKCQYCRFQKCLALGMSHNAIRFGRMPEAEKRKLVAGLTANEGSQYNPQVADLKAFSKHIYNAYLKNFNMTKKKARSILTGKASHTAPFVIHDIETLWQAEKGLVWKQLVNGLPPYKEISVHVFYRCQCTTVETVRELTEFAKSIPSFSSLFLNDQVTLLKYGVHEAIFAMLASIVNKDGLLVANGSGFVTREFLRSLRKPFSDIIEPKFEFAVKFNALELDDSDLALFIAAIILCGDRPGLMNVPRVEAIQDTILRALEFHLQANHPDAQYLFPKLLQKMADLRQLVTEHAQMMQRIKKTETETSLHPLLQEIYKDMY
Put plainly: Partial agonist activity at Gal4-fused PPARdelta LBD (unknown origin) expressed in HEK293T cells after 14 to 16 hrs by dual-Glo luciferase assay relative to L165041. In kind it is cell-based. An outline of the steps: as §1

Series [10] concerns the target T3, Peroxisome proliferator-activated receptor gamma. Put plainly: Selective modulation of PPARgamma in human HepG2 cells assessed as induction of ANGPTL4 mRNA expression at 1 uM measured after 12 hrs by qPCR analysis. In kind it is cell-based. The following applies: hepg2, 12 h. In outline: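 HepG2 cells were incubated with test compound at 1 µM. mRNA of the PPARγ target genes adiponectin and ANGPTL4 was quantified. Mean±S.E.M., n≥3.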
Background: Real-time PCR tracks product formation cycle by cycle.

Series [11] has as its target T5, Peroxisome proliferator-activated receptor delta (Homo sapiens, UniProt Q03181).
T5 sequence (Q03181 whole entry): T4 sequence (whole entry)
The series is described as follows: Partial agonist activity at Gal4-fused PPARdelta LBD (unknown origin) expressed in HEK293T cells after 14 to 16 hrs by dual-Glo luciferase assay. The class given is cell-based. An outline of the steps:
as §1

Series [12] deals with T3, Peroxisome proliferator-activated receptor gamma. Put plainly: Partial agonist activity at recombinant N-terminal GFP-fused PPARgamma LBD (unknown origin) assessed as increase in biotinylated-SRC1 peptide recruitment measured after 2 hrs by HTRF assay.

The source made the active and inactive calls. The rule behind the calls is not given here.

Usually EC50 stands for the concentration needed to bring the measured effect to its halfway point.

Chain of Retinoic acid receptor (Homo sapiens) (P10276 whole entry, looked up): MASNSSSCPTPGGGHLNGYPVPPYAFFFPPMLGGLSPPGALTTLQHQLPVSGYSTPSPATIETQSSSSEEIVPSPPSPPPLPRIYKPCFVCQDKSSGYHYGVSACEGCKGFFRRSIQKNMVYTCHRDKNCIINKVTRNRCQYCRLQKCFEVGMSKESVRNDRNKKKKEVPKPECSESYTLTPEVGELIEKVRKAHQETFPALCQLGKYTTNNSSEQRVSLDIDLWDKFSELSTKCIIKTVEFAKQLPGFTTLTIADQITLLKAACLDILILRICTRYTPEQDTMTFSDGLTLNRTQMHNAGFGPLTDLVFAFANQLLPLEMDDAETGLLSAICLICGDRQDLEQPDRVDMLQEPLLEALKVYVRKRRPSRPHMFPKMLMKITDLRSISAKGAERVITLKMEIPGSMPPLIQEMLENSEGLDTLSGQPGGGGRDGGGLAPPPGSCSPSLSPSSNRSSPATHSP
Chain of Retinoic acid receptor (Homo sapiens) (P10826 whole entry, looked up): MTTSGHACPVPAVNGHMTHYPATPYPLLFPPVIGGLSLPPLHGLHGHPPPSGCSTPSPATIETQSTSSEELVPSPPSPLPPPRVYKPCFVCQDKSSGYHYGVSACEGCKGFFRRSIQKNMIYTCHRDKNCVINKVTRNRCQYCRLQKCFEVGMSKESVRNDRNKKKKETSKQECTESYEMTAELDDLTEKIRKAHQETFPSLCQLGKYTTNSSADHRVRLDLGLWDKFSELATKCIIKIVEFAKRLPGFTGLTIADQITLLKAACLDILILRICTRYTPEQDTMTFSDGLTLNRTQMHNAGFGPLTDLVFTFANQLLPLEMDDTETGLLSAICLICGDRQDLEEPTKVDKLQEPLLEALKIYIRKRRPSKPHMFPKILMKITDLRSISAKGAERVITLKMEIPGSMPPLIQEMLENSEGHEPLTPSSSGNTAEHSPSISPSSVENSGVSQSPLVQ
Chain of Retinoic acid receptor (Homo sapiens) (P13631 whole entry, looked up): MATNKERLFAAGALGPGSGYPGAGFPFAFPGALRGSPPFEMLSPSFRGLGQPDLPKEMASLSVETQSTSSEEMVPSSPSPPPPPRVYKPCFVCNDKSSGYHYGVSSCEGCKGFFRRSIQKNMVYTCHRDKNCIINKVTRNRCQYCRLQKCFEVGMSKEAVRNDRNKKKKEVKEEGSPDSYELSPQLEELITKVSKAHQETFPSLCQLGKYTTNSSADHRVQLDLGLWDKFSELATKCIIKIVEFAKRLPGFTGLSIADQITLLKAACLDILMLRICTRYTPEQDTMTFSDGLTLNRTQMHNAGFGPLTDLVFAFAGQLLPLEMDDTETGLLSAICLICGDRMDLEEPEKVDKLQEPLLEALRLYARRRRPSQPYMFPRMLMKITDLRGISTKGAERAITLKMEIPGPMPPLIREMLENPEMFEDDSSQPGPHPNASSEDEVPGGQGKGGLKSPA
Chain of Retinoid X receptor (Homo sapiens) (P19793 whole entry, looked up, the tested form may be a part): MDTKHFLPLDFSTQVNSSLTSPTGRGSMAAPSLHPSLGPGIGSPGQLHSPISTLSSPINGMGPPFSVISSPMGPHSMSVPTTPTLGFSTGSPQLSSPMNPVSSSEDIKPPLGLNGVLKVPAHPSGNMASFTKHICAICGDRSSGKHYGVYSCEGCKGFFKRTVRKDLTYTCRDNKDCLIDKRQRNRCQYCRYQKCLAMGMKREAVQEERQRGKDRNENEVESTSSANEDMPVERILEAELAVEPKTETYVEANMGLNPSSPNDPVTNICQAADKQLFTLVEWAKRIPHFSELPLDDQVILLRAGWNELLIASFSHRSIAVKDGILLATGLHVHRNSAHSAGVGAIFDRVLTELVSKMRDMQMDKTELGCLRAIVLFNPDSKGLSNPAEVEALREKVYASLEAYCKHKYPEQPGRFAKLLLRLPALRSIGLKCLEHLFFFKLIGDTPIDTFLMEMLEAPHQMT
Chain of Retinoid X receptor (Homo sapiens) (P28702 whole entry, looked up, the tested form may be a part): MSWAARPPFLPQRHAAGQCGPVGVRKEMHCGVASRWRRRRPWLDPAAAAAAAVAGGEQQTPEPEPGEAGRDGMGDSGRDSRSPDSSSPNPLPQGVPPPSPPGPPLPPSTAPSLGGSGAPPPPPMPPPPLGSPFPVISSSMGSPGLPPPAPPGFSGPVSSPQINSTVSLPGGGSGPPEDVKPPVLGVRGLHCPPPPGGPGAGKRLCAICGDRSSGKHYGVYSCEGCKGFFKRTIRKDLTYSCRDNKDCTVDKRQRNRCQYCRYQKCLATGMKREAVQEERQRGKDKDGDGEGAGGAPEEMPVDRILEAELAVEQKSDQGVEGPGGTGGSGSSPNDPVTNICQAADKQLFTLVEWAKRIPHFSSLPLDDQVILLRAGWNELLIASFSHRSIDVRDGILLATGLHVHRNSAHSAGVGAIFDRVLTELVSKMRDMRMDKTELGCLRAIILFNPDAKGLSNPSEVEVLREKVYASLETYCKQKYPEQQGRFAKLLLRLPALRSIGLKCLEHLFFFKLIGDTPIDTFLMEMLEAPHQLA
Chain of Retinoid X receptor (Homo sapiens) (P48443 whole entry, looked up, the tested form may be a part): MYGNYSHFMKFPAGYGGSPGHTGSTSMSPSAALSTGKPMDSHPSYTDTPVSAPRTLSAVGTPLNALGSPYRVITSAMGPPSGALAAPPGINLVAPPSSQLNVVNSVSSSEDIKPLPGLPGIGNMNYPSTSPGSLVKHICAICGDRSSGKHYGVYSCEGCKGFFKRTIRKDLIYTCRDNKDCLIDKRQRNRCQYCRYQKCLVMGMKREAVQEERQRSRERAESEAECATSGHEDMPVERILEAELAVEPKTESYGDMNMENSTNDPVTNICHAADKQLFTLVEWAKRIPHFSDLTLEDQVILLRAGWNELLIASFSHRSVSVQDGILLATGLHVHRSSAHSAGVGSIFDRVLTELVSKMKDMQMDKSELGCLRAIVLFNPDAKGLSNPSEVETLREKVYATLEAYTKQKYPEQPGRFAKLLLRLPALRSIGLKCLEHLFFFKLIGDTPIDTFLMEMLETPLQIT

Regarding `CCCCCCC(Sc1nc2ccc(NS(=O)(=O)c3ccc(Cl)cc3Cl)cc2s1)C(=O)O` (stereo not drawn), the EC50 in [1] worked out at 500 nM; in series [3] it was 197 nM; in series [4] it was 2.2 nM; in series [6], 437 nM; in series [7], 887 nM; in series [11], 400 nM. In addition, the EC50 in [12] came out at 107 nM. Further, the max activation in [2] is 67%; in series [9] it was 12%. Besides, the result in series [5] and in series [8] was inactive. Moreover, the values for the Activity result (in the series on NHDF; in series [10]) were “Non-Toxic” and “Not Active”, respectively.

Values taken from ChEMBL document CHEMBL4354876, “A Selective Modulator of Peroxisome Proliferator-Activated Receptor γ with an Unprecedented Binding Mode” (J Med Chem, 2020).
